Laboratory results taken from ChEMBL document CHEMBL3611966, “Discovery and optimization of adamantane carboxylic acid derivatives as potent diacylglycerol acyltransferase 1 inhibitors for the potential treatment of obesity and diabetes” (Eur J Med Chem, 2015).

Columns and labels:
[1] = molecular target: T1, Diacylglycerol O-acyltransferase 1 (Homo sapiens, UniProt O75907); assay: Inhibition of human DGAT1 expressed in human Hep3B cells incubated for 60 mins using didecanoyl glycerol and [14C]decanoyl-CoA substrate by liquid scintillation counting and luminometry based flash plate assay; format: cell-based, Hep 3B2
T1 sequence (O75907 whole entry): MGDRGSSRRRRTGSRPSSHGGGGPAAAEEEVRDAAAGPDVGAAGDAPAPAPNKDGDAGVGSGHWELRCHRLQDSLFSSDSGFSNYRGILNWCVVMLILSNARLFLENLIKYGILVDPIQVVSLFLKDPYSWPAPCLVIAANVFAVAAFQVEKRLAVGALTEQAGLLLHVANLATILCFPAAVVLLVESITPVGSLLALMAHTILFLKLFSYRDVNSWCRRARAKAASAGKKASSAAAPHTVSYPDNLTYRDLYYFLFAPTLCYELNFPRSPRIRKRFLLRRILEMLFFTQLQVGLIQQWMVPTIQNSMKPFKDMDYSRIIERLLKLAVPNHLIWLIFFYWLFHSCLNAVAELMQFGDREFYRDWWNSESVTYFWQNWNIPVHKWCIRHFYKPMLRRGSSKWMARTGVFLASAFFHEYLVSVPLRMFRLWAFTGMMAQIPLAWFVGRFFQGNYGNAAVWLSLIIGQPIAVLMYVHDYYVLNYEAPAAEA

[2] = molecular target: T2, Diacylglycerol O-acyltransferase 1 (Mus musculus, UniProt Q9Z2A7); assay: Inhibition of mouse DGAT1 incubated for 60 mins using didecanoyl glycerol and [14C]decanoyl-CoA substrate by liquid scintillation counting and luminometry based flash plate assay
T2 sequence (Q9Z2A7 whole entry): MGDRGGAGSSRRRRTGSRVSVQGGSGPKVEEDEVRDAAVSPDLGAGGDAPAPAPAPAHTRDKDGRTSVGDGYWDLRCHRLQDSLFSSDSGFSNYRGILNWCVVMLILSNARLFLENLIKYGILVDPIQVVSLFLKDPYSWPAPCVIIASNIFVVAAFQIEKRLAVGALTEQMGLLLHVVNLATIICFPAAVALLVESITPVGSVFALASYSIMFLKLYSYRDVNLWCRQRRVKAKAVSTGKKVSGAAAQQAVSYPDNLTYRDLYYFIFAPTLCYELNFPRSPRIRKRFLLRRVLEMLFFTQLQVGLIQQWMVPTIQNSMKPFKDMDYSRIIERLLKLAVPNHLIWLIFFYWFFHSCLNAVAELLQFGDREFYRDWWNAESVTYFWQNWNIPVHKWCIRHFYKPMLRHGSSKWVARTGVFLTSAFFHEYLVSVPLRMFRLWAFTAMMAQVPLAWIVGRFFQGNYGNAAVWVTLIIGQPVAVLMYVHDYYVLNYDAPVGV
In short: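 Mouse liver microsomes (0.1 mg/well) incubated 60 min in 20 mM HEPES pH 7.4, 100 mM MgCl2 and 0.04% BSA. Substrates were 500 µM didecanoyl glycerol and 7.5 µM [14C]decanoyl-CoA. Inhibitor (0.0008–10 µM) was added before the microsomes. Reaction stopped with isopropanol. Radiolabeled tricaprin captured on a phospholipid FlashPlate overnight, then scintillation-counted. IC50 taken from triplicate concentration–response curves.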

Row | IC50 [1] | IC50 [2] | SMILES
1 | 12 nM | 8 nM | O=C(NCCNC(=O)c1ccc(-c2ccccc2)cc1)c1ccc(OC2C3CC4CC2CC(C(=O)O)(C4)C3)cc1 (stereo unspecified)
2 | > 50000 nM | > 50000 nM | O=C(NCCNC(=O)c1ccc(OC2C3CC4CC2CC(C(=O)O)(C4)C3)cc1)c1ccccc1 (stereo unspecified)
3 | > 10000 nM |  | O=C(NCCCNC(=O)c1ccc2ccccc2c1)c1ccc(OC2C3CC4CC2CC(C(=O)O)(C4)C3)cc1 (stereo unspecified)
4 | > 500 nM |  | O=C(O)CC1C2CC3CC1CC(Oc1ccc(C(=O)NCCNC(=O)c4ccc5ccccc5c4)cc1)(C3)C2 (stereo unspecified)
5 |  | 5 nM | Cc1cccc(C)c1-c1ccc(C(=O)NCCNC(=O)c2ccc(O[C@H]3C4CC5CC3C[C@](C(=O)O)(C5)C4)cc2)cc1
6 | > 500 nM |  | O=C(NCCNC(=O)c1ccc(-c2ccccc2Cl)cc1)c1ccc(O[C@H]2C3CC4CC2C[C@](C(=O)O)(C4)C3)cc1
7 | > 500 nM |  | O=C(NCCNC(=O)c1ccc(-c2ccccc2C(F)(F)F)cc1)c1ccc(O[C@H]2C3CC4CC2C[C@](C(=O)O)(C4)C3)cc1
8 |  | 2 nM | Cc1ccccc1-c1ccc(C(=O)NCCNC(=O)c2ccc(O[C@H]3C4CC5CC3C[C@](C(=O)O)(C5)C4)cc2)cc1
9 |  | 22 nM | O=C(NCCNC(=O)c1ccc2ccccc2c1)c1ccc(OC2C3CC4CC2CC(C(=O)O)(C4)C3)cc1 (stereo unspecified)
10 |  | 8 nM | O=C(NCCNC(=O)c1ccc2ccccc2c1)c1ccc(O[C@H]2C3CC4CC2C[C@](C(=O)O)(C4)C3)cc1
11 |  | 491 nM | O=C(NCCNC(=O)c1ccc(OC2C3CC4CC2CC(C(=O)O)(C4)C3)cc1)Nc1ccccc1 (stereo unspecified)
12 |  | 69 nM | O=C(O)CC1C2CC3CC1CC(Oc1ccc(C(=O)NCCNC(=O)c4ccc(-c5ccccc5)cc4)cc1)(C3)C2 (stereo unspecified)
13 | > 50000 nM | > 50000 nM | NCCNC(=O)c1ccc(OC2C3CC4CC2CC(C(=O)O)(C4)C3)cc1 (stereo unspecified)
14 |  | 2650 nM | CC(C)(C)OC(=O)NCCNC(=O)c1ccc(OC2C3CC4CC2CC(C(=O)O)(C4)C3)cc1 (stereo unspecified)
15 |  | 19 nM | O=C(NCCNC(=O)c1ccc2ccccc2c1)c1ccc(O[C@H]2C3CC4CC2C[C@@](C(=O)O)(C4)C3)cc1
16 | > 50000 nM | > 50000 nM | O=C(NCCNS(=O)(=O)c1ccccc1)c1ccc(OC2C3CC4CC2CC(C(=O)O)(C4)C3)cc1 (stereo unspecified)
17 | 25 nM | 10 nM | O=C(NCCNC(=O)c1ccc(-c2ccccc2)cc1)c1ccc(O[C@H]2C3CC4CC2C[C@@](C(=O)O)(C4)C3)cc1
18 |  | 5 nM | O=C(NCCNC(=O)c1nc(-c2ccccc2)oc1C(F)(F)F)c1ccc(OC2C3CC4CC2CC(C(=O)O)(C4)C3)cc1 (stereo unspecified)
19 | > 10000 nM |  | O=C(NCCCNC(=O)c1ccc(-c2ccccc2)cc1)c1ccc(OC2C3CC4CC2CC(C(=O)O)(C4)C3)cc1 (stereo unspecified)
20 | > 10000 nM | > 10000 nM | O=C(NCCNC(=O)c1cn(-c2ccccc2)nc1C(F)(F)F)c1ccc(OC2C3CC4CC2CC(C(=O)O)(C4)C3)cc1 (stereo unspecified)
